Each block holds one compound with its values, some of them ahead of it.
Key:
[1] = target: Signal transducer and activator of transcription 3 (Homo sapiens) (UniProt P40763); assay: Inhibition of IL-6 induced STAT3 transcriptional activity in human HEK-Blue IL-6 cells assessed as secreted embryonic alkaline phosphatase reporter gene expression at 10 uM by microplate reader; format: cell-based
Procedure, shortened: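 Single-concentration screen in HEK-Blue IL-6 cells: % inhibition of the SEAP reporter read-out of STAT3 pathway activity, with viability checked by MTT in parallel. Values are averages of three independent experiments.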

[2] = Half life in Sprague-Dawley rat at 25 mg/kg, IG; format: ADME, organism-based; conditions: in vivo, po
Procedure, shortened: (§1)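 Rats, n = 3 per group, received a single dose either intragastrically (25 mg/kg) or intravenously (5 mg/kg). Plasma concentration–time curves were used to derive t1/2α, t1/2β, Vd/F, CL/F, AUC0–∞, Tmax and Cmax. Absolute oral bioavailability was calculated from the ig and iv data.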

[3] = Half life in Sprague-Dawley rat at 5 mg/kg, iv; format: ADME, organism-based; conditions: in vivo; procedure, shortened: as §1
[4] = Elimination Half life in Sprague-Dawley rat at 25 mg/kg, IG; format: ADME, organism-based; conditions: in vivo, po, read-out: beta t1/2 (converted); procedure, shortened: as §1
[5] = Elimination Half life in Sprague-Dawley rat at 5 mg/kg, iv; format: ADME, organism-based; conditions: in vivo, read-out: beta t1/2 (converted); procedure, shortened: as §1
[6] = Apparent volume of distribution in Sprague-Dawley rat at 25 mg/kg, IG; format: ADME, organism-based; conditions: in vivo, po
[7] = Apparent volume of distribution in Sprague-Dawley rat at 5 mg/kg, iv; format: ADME, organism-based; conditions: in vivo; procedure, shortened: as §1
[8] = Apparent oral clearance in Sprague-Dawley rat at 25 mg/kg, IG; format: ADME, organism-based; conditions: in vivo, read-out: CL/F (converted); procedure, shortened: as §1
[9] = AUC (0 to infinity) in Sprague-Dawley rat at 25 mg/kg, IG; format: ADME, organism-based; design: route […], time infinity, dose 25 mg/kg; conditions: in vivo, po; procedure, shortened: as §1
[10] = AUC (0 to infinity) in Sprague-Dawley rat at 5 mg/kg, iv; format: ADME, organism-based; design: route intravenous, time infinity, dose 5 mg/kg; conditions: in vivo; procedure, shortened: as §1
[11] = Tmax in Sprague-Dawley rat at 25 mg/kg, IG; format: ADME, organism-based; conditions: in vivo, po
[12] = Cmax in Sprague-Dawley rat at 25 mg/kg, IG; format: ADME, organism-based; design: route […], dose 25 mg/kg; conditions: in vivo, po; procedure, shortened: as §1
[13] = Cmax in Sprague-Dawley rat at 5 mg/kg, iv; format: ADME, organism-based; design: route intravenous, dose 5 mg/kg; conditions: in vivo; procedure, shortened: as §1
[14] = Absolute bioavailability in Sprague-Dawley rat at 25 mg/kg, IG; format: ADME, organism-based; conditions: in vivo, po; procedure, shortened: as §1
[15] = Cytotoxicity against human HeLa cells assessed as inhibition of cell viability at 10 uM measured after 48 hrs by MTT assay; format: cell-based; conditions: read-out: INH
[16] = tested on: HeLa; assay: Cytotoxicity against human HeLa cells assessed as inhibition of cell viability measured after 48 hrs by MTT assay; format: functional, cell-based
Procedure, shortened: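 Growth was read by MTT assay and IC50 taken from dose–response curves. Values are averages of three independent experiments.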

[17] = Cytotoxicity against human HEK 293T cells assessed as cell growth inhibition at 50 uM measured after 48 hrs by MTT assay; format: cell-based
[18] = Cytotoxicity against human HEK 293T cells assessed as cell growth inhibition at 10 uM measured after 48 hrs by MTT assay; format: cell-based

Signal transducer and activator of transcription 3 (Homo sapiens), sequence (P40763 whole entry): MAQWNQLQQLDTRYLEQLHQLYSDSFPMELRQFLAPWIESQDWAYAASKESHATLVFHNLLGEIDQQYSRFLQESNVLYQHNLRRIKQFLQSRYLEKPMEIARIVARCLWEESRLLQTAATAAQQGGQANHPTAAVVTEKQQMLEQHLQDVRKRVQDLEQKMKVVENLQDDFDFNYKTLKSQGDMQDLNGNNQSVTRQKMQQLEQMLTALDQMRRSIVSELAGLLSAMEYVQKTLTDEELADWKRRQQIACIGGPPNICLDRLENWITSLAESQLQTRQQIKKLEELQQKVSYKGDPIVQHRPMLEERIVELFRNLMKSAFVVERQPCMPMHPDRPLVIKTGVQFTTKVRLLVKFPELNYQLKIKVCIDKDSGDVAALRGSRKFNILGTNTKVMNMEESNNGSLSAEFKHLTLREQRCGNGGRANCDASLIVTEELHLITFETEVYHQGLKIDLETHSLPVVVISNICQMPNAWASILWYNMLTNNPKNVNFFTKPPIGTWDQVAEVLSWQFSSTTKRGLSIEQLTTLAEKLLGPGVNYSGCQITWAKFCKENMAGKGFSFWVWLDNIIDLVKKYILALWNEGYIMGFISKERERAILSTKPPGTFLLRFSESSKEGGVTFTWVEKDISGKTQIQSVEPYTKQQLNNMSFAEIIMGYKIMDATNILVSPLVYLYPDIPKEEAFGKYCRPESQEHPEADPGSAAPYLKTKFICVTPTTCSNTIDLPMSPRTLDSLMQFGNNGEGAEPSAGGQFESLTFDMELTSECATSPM

- inhibition [1]: 14.9%
Compound: COc1ccc(C(=O)Nc2ncc([N+](=O)[O-])s2)cc1

- half-life [2]: 1.9 h
- half-life [3]: 3.6 min
- half-life [4]: 11.1 h
- half-life [5]: 2.3 h
- Vd/F [6]: 0.5 L/kg
- Vd/F [7]: 0.5 L/kg
- CL/F [8]: 0.833 mL/min/kg
- AUC(0-inf) [9]: 391 µg·h/mL
- AUC(0-inf) [10]: 89.4 µg·h/mL
- Tmax [11]: 4 h
- Cmax [12]: 20700 ng/mL
- Cmax [13]: 28100 ng/mL
- bioavailability [14]: 87.4%
Compound: O=C(Nc1ncc([N+](=O)[O-])s1)c1ccc(C(F)(F)F)cc1

- inhibition [1]: 26.7%
Compound: O=C(Nc1ncc([N+](=O)[O-])s1)c1ccc(O)c(O)c1

- inhibition [1]: 9%
Compound: O=C(Nc1ncc([N+](=O)[O-])s1)c1ccc(S(=O)(=O)Nc2ccccc2)cc1

- inhibition [1]: 28.5%
Compound: O=C(Nc1ncc([N+](=O)[O-])s1)c1cccc(O)c1

- inhibition [1]: 35.5%
Compound: O=C(Nc1ncc([N+](=O)[O-])s1)c1ccccc1

- inhibition [1]: 43.7%
Compound: CC(C)(C)c1ccc(C(=O)Nc2ncc([N+](=O)[O-])s2)cc1

- inhibition [1]: -3.3%
Compound: CN1CCN(c2ccc(C(=O)Nc3ncc([N+](=O)[O-])s3)cc2)CC1

- inhibition [1]: 20.9%
Compound: O=C(Nc1ncc([N+](=O)[O-])s1)c1ccc(O)cc1

- inhibition [1]: 23%
Compound: O=C(Nc1ncc([N+](=O)[O-])s1)c1ccccc1Cl

- inhibition [1]: -9.7%
Compound: NS(=O)(=O)c1ccc(C(=O)Nc2ncc([N+](=O)[O-])s2)cc1

- inhibition [1]: 36.4%
Compound: Cc1ccccc1C(=O)Nc1ncc([N+](=O)[O-])s1

- inhibition [1]: 9%
Compound: O=C(Nc1ncc([N+](=O)[O-])s1)c1ccc(N2CCOCC2)cc1
- cytotoxicity at 48 h, 10 µM [15]: 50.6%

- inhibition [1]: 22.1%
Compound: O=C(Nc1ncc([N+](=O)[O-])s1)c1ccccc1F

Compound: C[C@H](NC(=O)/C(C#N)=C/c1cccc(Br)n1)c1ccccc1 [WP 1066]
- IC50 [16]: 4.2 µM
- inhibition at 48 h, 50 µM [17]: 97.2%
- inhibition at 48 h, 10 µM [18]: 79.9%

- inhibition [1]: 15.5%
Compound: O=C(Nc1ncc([N+](=O)[O-])s1)c1ccc(O)cc1O

- inhibition [1]: 25.1%
Compound: O=C(Nc1ncc([N+](=O)[O-])s1)c1ccccc1Br
- cytotoxicity at 48 h, 10 µM [15]: -10.1%

- inhibition [1]: 5.3%
Compound: CS(=O)(=O)c1ccc(C(=O)Nc2ncc([N+](=O)[O-])s2)cc1

- inhibition [1]: 9.1%
Compound: C#CCN(C(=O)c1ccc(C(F)(F)F)cc1)c1ncc([N+](=O)[O-])s1

- inhibition [1]: 19%
Compound: O=C(Nc1ncc([N+](=O)[O-])s1)c1ccccc1[N+](=O)[O-]

Compound: O=C(Nc1ncc([N+](=O)[O-])s1)c1ccccc1O [TIZOXANIDE]
- cytotoxicity at 48 h, 10 µM [15]: 12.7%
- IC50 [16]: 29.8 µM
- inhibition at 48 h, 50 µM [17]: 21.6%
- inhibition at 48 h, 10 µM [18]: -5.7%

Reference: ChEMBL document CHEMBL4706740, “Structure-Activity Study of Nitazoxanide Derivatives as Novel STAT3 Pathway Inhibitors” (ACS Med Chem Lett, 2021)
